hERG rescue – shields human hERG channel from block by proarrhythmic agents; hit rate 0.51% among 310,000; activation (rescue from dofetilide block), less the hit threshold, % at 10 µM; Q12809; CHO-hERG, FluxOR thallium flux, dofetilide IC70 present; AID 1511;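 active means activation above the mean of controls blocked by dofetilide plus 5 SD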;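 further: thallium influx through hERG after potassium depolarization seen as dye fluorescence rise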
KCNQ1 pot – potentiates or activates the human KCNQ1 potassium channel. P51787. CHO-K1 KCNQ1, thallium flux FluxOR fluorescence; hits give high values. B-score at 10 µM. hit rate 0.35% among 310,000. AID 2648;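 active means fluorescence ratio B-score, a plate-corrected score, at least three library SD, with initial intensity B-score within 5 SD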
Target sequence (P51787 whole entry, looked up): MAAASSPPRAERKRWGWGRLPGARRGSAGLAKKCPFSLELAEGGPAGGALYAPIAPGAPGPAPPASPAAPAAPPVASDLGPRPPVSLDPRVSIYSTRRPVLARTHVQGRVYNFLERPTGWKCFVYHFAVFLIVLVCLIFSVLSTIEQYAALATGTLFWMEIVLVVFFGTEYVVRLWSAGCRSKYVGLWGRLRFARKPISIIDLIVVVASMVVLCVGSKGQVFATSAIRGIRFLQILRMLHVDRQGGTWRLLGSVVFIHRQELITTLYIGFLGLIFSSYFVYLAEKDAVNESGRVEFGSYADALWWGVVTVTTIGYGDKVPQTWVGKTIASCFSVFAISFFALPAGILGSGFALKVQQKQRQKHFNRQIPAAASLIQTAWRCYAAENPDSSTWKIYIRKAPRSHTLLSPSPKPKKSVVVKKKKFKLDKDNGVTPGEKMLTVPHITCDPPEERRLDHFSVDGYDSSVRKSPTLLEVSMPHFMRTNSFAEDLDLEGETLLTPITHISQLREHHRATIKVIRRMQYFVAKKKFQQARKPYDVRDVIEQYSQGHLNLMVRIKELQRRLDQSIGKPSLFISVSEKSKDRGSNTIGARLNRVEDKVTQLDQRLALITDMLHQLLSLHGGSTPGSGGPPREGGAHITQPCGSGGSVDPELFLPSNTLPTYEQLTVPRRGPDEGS
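Assay system: CHO-K1 cells stably expressing KCNQ1; Medium: assay buffer with matched DMSO; Also added: K+/Tl+ depolarizing stimulus; Dosing: single dose; Timing: dye 90 min, compound 20 min, room temperature; Measured by: kinetic FluxOR thallium fluorescence, 10-s 1-Hz baseline, 110-s post-stimulus read; Read-out: peak-minus-minimum fluorescence over initial fluorescence, negative-control normalized, B-scored.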
Kir21 inh – blocks the mouse Kir2.1 inward-rectifier potassium channel; HEK293-Kir2.1, FluxOR thallium flux fluorescence; hits give low values; B-score at 10 µM; hit rate 0.85% among 310,000;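 active means fluorescence ratio B-score at or below minus 3 SD of library scores, with starting-brightness B-score within 2 SD, cut at about -4.2 in these data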;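 further: channel flux triggered by added potassium and thallium sulfate stimulus; B-score of peak minus minimum fluorescence over baseline after thallium stimulus; more negative B-score means stronger Kir2.1 block with less thallium influx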
KCNQ1 block – blocks the human KCNQ1 potassium channel; P51787; CHO-K1 KCNQ1, FluxOR thallium flux fluorescence; hits give high values; B-score at 10 µM; hit rate 1.3% among 310,000; AID 2642;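 active means compounds whose thallium flux B-score, printed positive for inhibition, exceeds three library SD while starting fluorescence stays within three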;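 further: channel opened by potassium depolarization with thallium stimulus after 20 min compound exposure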
KCNK9 inh – inhibitors of human KCNK9 two-pore domain potassium channel; hit rate 1.2% among 310,000; Q9NPC2; B-score at 10 µM; HEK293 KCNK9, FluxOR thallium flux fluorescence; hits give low values;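 active means ratio B-score over 3 SD below the library mean, with starting fluorescence within 5 SD of its mean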;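 further: negative B-score means less thallium flux so channel inhibition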
KCNK3 inh – human KCNK3 channel inhibition, primary screen; CHO-KCNK3 thallium flux, FluxOR fluorescence; hits give low values; O14649; B-score at 10 µM; hit rate 0.84% among 340,000;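 active means B-score under library mean minus 4 SD, starting fluorescence ratio at most library mean plus 5 SD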;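 further: more negative B-score means stronger inhibition of thallium flux through KCNK3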
KCNK9 inh conf – confirmation of human KCNK9 potassium channel inhibitors; shares compounds with KCNK9 inh; HEK293 KCNK9 cells, FluxOR thallium flux fluorescence; inhibition, % at 10 µM; hit rate 43% among 4,900; AID 492992;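 active means thallium signal inhibited by more than 5 SD of the compound-free buffer control wells, on both duplicate plates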;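 further: 0% = assay buffer control wells without compound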
Kir2-1 spec – selectivity of KCNK9 modulators against mouse Kir2.1; shares compounds with KCNK9 inh; Kir2.1 cells, FluxOR thallium flux fluorescence; inhibition, % at 10 µM; hit rate 4% among 4,900;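 active means thallium signal drop more than 5 SD beyond the mean of the no-compound control wells, seen in both duplicate plates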;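 further: signal is fluorescence rise after thallium addition divided by baseline fluorescence; plate controls were assay buffer only for no effect and full block by chlorpromazine control for full effect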
KCNK9 uninduced – second counter-screen for KCNK9 modulators: effect in non-induced cells. shares compounds with KCNK9 inh. non-induced KCNK9-HEK293, FluxOR thallium flux. inhibition, % at 10 µM. hit rate 40% among 4,900. AID 492997;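 active means thallium signal drop beyond 5 SD of the untreated control mean, on both duplicate plates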;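 further: plate controls were buffer only IC0 wells for no effect and SID17386958 at its maximal inhibitory level for full effect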
The depositor's hits bear a star; i = inactive; x = no result shown. A selection: hits, their analogues and other compounds. The true share with any hit is near 3.7%.

SMILES	hERG rescue	KCNQ1 pot	Kir21 inh	KCNQ1 block	KCNK9 inh	KCNK3 inh	KCNK9 inh conf	Kir2-1 spec	KCNK9 uninduced
Cc1cc(C)c(NC(=O)/C(C#N)=C/c2ccc(OCc3ccc(F)cc3)cc2)c(C)c1	-11	i	0	i	i	i	i	i	i
O=C(Cc1ccc([N+](=O)[O-])cc1)Nc1nccs1	1	i	-0.24	i	-20*	i	i	i	i
O=C(c1ccco1)N1CCN(S(=O)(=O)c2ccc(S(=O)(=O)NC3CCCCC3)cc2)CC1	-7	i	0.96	i	i	i	x	x	x
CSc1ccccc1OCc1cc(C(=O)N(C)Cc2ccc(C)o2)no1	-10	i	-1.1	i	i	i	i	i	i
O=C(Oc1ccc2ccc(=O)oc2c1)c1ccc([N+](=O)[O-])cc1	-11	i	-0.62	i	-15*	i	40%*	i	i
CN(CC(=O)Nc1cccc(F)c1)CC(=O)Nc1ccccc1[N+](=O)[O-]	-14	i	-1.5	i	i	i	x	x	x
COc1ccc(C(C)=O)cc1COc1ccc(Cl)cc1Cl	0	i	0.74	i	-14*	i	50%*	i	37%*
O=C(c1cccs1)N(Cc1ccco1)c1nc(-c2ccc(F)cc2)cs1	-6	i	-2.2	6*	-14*	-14*	64%*	i	48%*
O=[N+]([O-])c1ccc(/C=N/Nc2nc(N3CCCC3)nc(N3CCCC3)n2)o1	-12	i	-1.2	i	i	i	x	x	x
COC(=O)C1=C(C)OC(N)=C(C#N)C1c1c(C)nn(-c2ccccc2)c1Cl (stereo not drawn)	-18	i	0.03	i	-13*	i	37%*	i	i
N#Cc1c(Nc2ccc(Cl)cc2)s[nH]c1=O	-8	i	-0.03	i	i	i	i	i	i
O=C(NCc1nc2ccccc2[nH]1)c1ccc(Cl)c(S(=O)(=O)N2CCCC2)c1	-11	i	1.1	i	i	i	x	x	x
O=C(O)c1cc(=O)c2cc(Cl)ccc2o1	-8	i	0	i	i	i	x	x	x
N/C(=N\OC(=O)CSc1ccccc1)c1ccncc1	-1	i	-1.3	i	i	i	x	x	x
N#CC1=C2SCN(c3ccccc3)CN2C(=O)CC1c1c(Cl)cccc1Cl (stereo not drawn)	-17	i	-0.24	i	i	i	i	i	i
Cc1ccccc1C(=O)Nc1sc(C)c(C)c1C(=O)c1ccccc1	-20	i	-2.4	8*	i	i	i	i	i
Cc1cccc(NC(=O)/C(C#N)=C\c2ccc(C(=O)O)cc2)c1	-9	i	0.76	i	i	i	x	x	x
Cc1ccnc(NC(=O)Nc2ccc(Br)cc2Cl)c1	-5	i	0.27	i	i	i	x	x	x
O=C(Nc1ccccc1Cl)C1C2CCC3C(CCC21)C3(Cl)Cl (stereo not drawn)	-3	i	0.24	i	i	i	x	x	x
COc1ccc(S(=O)(=O)NC(C)C(=O)NCc2ccccn2)cc1Cl (stereo not drawn)	-9	i	1.3	i	i	i	x	x	x
N#CC1(Cc2ccccc2)c2ccccc2C=CN1C(=O)c1ccccc1 (stereo not drawn)	-19	i	0.72	6*	-9.8*	i	46%*	i	31%*
CCOc1ccc(C(=O)Nc2nnn(CC)n2)cc1	-14	i	-1.8	i	i	i	x	x	x
Cc1cc(Br)ccc1-n1[nH]c(C)c(C=Nc2cccc3nsnc23)c1=O	-6	i	-1.2	i	i	i	i	i	i
O=C1C(Cl)=C(Nc2ccccc2)C(=O)c2ccccc21	-10	i	-0.48	i	i	i	x	x	x
CN1C(=O)C(C)(C)c2cc(S(=O)(=O)NCC3CCC(C(=O)NCc4ccccc4)CC3)ccc21 (stereo not drawn)	-11	i	0.41	i	i	i	x	x	x
SMILES	hERG rescue	KCNQ1 pot	Kir21 inh	KCNQ1 block	KCNK9 inh	KCNK3 inh	KCNK9 inh conf	Kir2-1 spec	KCNK9 uninduced
CCSc1nnc(NC(=O)CCNC(=O)c2ccccc2Cl)s1	x	x	x	x	x	i	x	x	x
O=S(=O)(CS(=O)(=O)c1ccccc1)c1ccccc1	x	x	x	x	x	i	x	x	x
COc1cc(C)c(/C=C(\C#N)C(=O)Nc2cccc(C)c2)cc1C(C)C	-4	i	-1.2	i	i	i	i	i	i
O=C(COC(=O)c1ccc(Cl)c(S(=O)(=O)N2CCCCCC2)c1)Nc1ccccc1	-6	i	-0.55	i	i	i	i	i	i
Cc1ccccc1NC(=O)C(c1ccccc1)C1CCCC1 (stereo not drawn)	-11	i	0.21	i	i	i	x	x	x
Cc1ccc(-c2c(C)sc3ncn(CC(=O)N4CCOCC4)c(=O)c23)cc1C	-12	i	-0.21	i	i	i	i	i	i
COCCN(CCOc1cc(C)cc(C)c1)Cc1ccc(Cl)cc1	-9	i	-1.9	i	i	i	i	i	i
CCCCCCCOC1(c2ccccc2)OC(=O)c2ccccc21 (stereo not drawn)	-16	i	-0.25	i	-16*	i	70%*	i	48%*
CC(C)OC(=O)CSc1nnc(SCc2cccc3ccccc23)s1	-5	i	0.43	i	i	i	i	i	i
CCc1ccc(/C=C2\SC(=S)N(CCCC(=O)Nc3ccc(C(=O)O)cc3)C2=O)cc1	-4	i	2.8	i	i	i	i	i	i
CCCCOc1ccc(/C=N/NC(=O)c2csc(C)c2C)cc1	-3	i	0.83	i	i	i	i	i	i
O=C(COc1ccc2c3c(c(=O)oc2c1)CCCC3)NCc1ccccn1	-14	i	1.4	i	i	i	x	x	x
Cc1ccc(C)c(N2CCN(C(=O)c3ccc(CS(=O)Cc4cccc(Cl)c4)o3)CC2)c1 (stereo not drawn)	-14	i	0.11	i	i	i	i	i	i
FC(F)(F)c1cccc(OCCN2CCN(Cc3ccccc3)CC2)c1	-6	i	-1.1	i	i	i	i	i	i
CCOc1cc(C2NN=C(c3ccccc3)S2)ccc1OCc1ccccc1Cl (stereo not drawn)	-13	i	0.64	i	i	i	x	x	x

Compound activity deposited in PubChem by Johns Hopkins Ion Channel Center.
